How the values were obtained:
[1] = tested on: U2OS; assay: Multiplex assay against U2OS; type: toxicity, cell-based; conditions: human
Procedure, shortened: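 Imaging took place on a CQ1 microscope at 37°C and 5% CO2 once compound had been added to live cells stained at seeding with Hoechst33342, BioTracker Green Microtubule Cytoskeleton Dye, MitoTracker Red and Annexin V Alexa Fluor 680. CellPathfinder machine-learning gating classed cells as Hoechst high-intensity objects or normal cells, classed normal cells as having healthy, pyknosed or fragmented nuclei, and classed pyknosed cells as mitotic or apoptotic. Tubulin, mitochondrial-mass and membrane-permeability phenotypes are per cents of the healthy-nucleus cells.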

[2] = tested on: HEK-293T; assay: Incucyte cell viability with HEK293T; type: toxicity, cell-based; conditions: human, 10 µM, compound concentration 10 uM; further: filed as whole numbers so only -1 and 0 and 1 occur
[3] = 12 h, 1 µM, compound concentration 1 uM, replicate 1
[4] = 12 h, 1 µM, compound concentration 1 uM, replicate 2
[5] = 12 h, 10 µM, compound concentration 10 uM, replicate 1
[6] = 12 h, 10 µM, compound concentration 10 uM, replicate 2
[7] = 24 h, 1 µM, compound concentration 1 uM, replicate 1
[8] = 24 h, 1 µM, compound concentration 1 uM, replicate 2
[9] = 24 h, 10 µM, compound concentration 10 uM, replicate 1
[10] = 24 h, 10 µM, compound concentration 10 uM, replicate 2
[11] = 48 h, 1 µM, compound concentration 1 uM, replicate 1
[12] = 48 h, 1 µM, compound concentration 1 uM, replicate 2
[13] = 48 h, 10 µM, compound concentration 10 uM, replicate 1
[14] = 48 h, 10 µM, compound concentration 10 uM, replicate 2

## Cc1ccc(S(=O)(=O)NC2c3ccccc3Oc3ccccc32)cc1
[1]; [3]
  Population Apoptotic (%): 47%
  Population Fragmented Nuclei (%): 11%
  Population Healthy Nuclei (%): 77%
  Population Hoechst High Intensity Objects (%): 5%
  Population Membrane Permeable-Phenotype (%): 6%
  Population Mitochondria Different-Phenotype (%): 5%
  Population Mitotic Cells (%): 52%
  Population Normal (%): 94%
  Population Pyknosed Nuclei (%): 10%
  Population Tubulin-Different-Phenotype (%): 5%
  Total Cell Count: 216
[1]; [4]
  Population Apoptotic (%): 0%
  Population Fragmented Nuclei (%): 10%
  Population Healthy Nuclei (%): 76%
  Population Hoechst High Intensity Objects (%): 4%
  Population Membrane Permeable-Phenotype (%): 0%
  Population Mitochondria Different-Phenotype (%): 16%
  Population Mitotic Cells (%): 100%
  Population Normal (%): 95%
  Population Pyknosed Nuclei (%): 12%
  Population Tubulin-Different-Phenotype (%): 2%
  Total Cell Count: 49
[1]; [5]
  Population Apoptotic (%): 71%
  Population Fragmented Nuclei (%): 84%
  Population Healthy Nuclei (%): 12%
  Population Hoechst High Intensity Objects (%): 7%
  Population Membrane Permeable-Phenotype (%): 71%
  Population Mitochondria Different-Phenotype (%): 28%
  Population Mitotic Cells (%): 28%
  Population Normal (%): 92%
  Population Pyknosed Nuclei (%): 2%
  Population Tubulin-Different-Phenotype (%): 68%
  Total Cell Count: 507
[1]; [6]
  Population Apoptotic (%): 95%
  Population Fragmented Nuclei (%): 42%
  Population Healthy Nuclei (%): 34%
  Population Hoechst High Intensity Objects (%): 6%
  Population Membrane Permeable-Phenotype (%): 44%
  Population Mitochondria Different-Phenotype (%): 0%
  Population Mitotic Cells (%): 4%
  Population Normal (%): 93%
  Population Pyknosed Nuclei (%): 23%
  Population Tubulin-Different-Phenotype (%): 50%
  Total Cell Count: 106
[1]; [7]
  Population Apoptotic (%): 59%
  Population Fragmented Nuclei (%): 57%
  Population Healthy Nuclei (%): 25%
  Population Hoechst High Intensity Objects (%): 0%
  Population Membrane Permeable-Phenotype (%): 11%
  Population Mitochondria Different-Phenotype (%): 17%
  Population Mitotic Cells (%): 40%
  Population Normal (%): 100%
  Population Pyknosed Nuclei (%): 16%
  Population Tubulin-Different-Phenotype (%): 5%
  Total Cell Count: 132
[1]; [8]
  Population Apoptotic (%): 25%
  Population Fragmented Nuclei (%): 5%
  Population Healthy Nuclei (%): 88%
  Population Hoechst High Intensity Objects (%): 7%
  Population Membrane Permeable-Phenotype (%): 7%
  Population Mitochondria Different-Phenotype (%): 15%
  Population Mitotic Cells (%): 75%
  Population Normal (%): 92%
  Population Pyknosed Nuclei (%): 6%
  Population Tubulin-Different-Phenotype (%): 13%
  Total Cell Count: 65
[1]; [9]
  Population Apoptotic (%): 71%
  Population Fragmented Nuclei (%): 69%
  Population Healthy Nuclei (%): 27%
  Population Hoechst High Intensity Objects (%): 6%
  Population Membrane Permeable-Phenotype (%): 34%
  Population Mitochondria Different-Phenotype (%): 18%
  Population Mitotic Cells (%): 28%
  Population Normal (%): 93%
  Population Pyknosed Nuclei (%): 2%
  Population Tubulin-Different-Phenotype (%): 19%
  Total Cell Count: 321
[1]; [10]
  Population Apoptotic (%): 100%
  Population Fragmented Nuclei (%): 10%
  Population Healthy Nuclei (%): 68%
  Population Hoechst High Intensity Objects (%): 4%
  Population Membrane Permeable-Phenotype (%): 20%
  Population Mitochondria Different-Phenotype (%): 14%
  Population Mitotic Cells (%): 0%
  Population Normal (%): 95%
  Population Pyknosed Nuclei (%): 21%
  Population Tubulin-Different-Phenotype (%): 43%
  Total Cell Count: 84
[1]; [11]
  Population Apoptotic (%): 50%
  Population Fragmented Nuclei (%): 8%
  Population Healthy Nuclei (%): 85%
  Population Membrane Permeable-Phenotype (%): 0%
  Population Mitochondria Different-Phenotype (%): 7%
  Population Mitotic Cells (%): 50%
  Population Pyknosed Nuclei (%): 6%
  Population Tubulin-Different-Phenotype (%): 3%
  Total Cell Count: 429
[1]; [12]
  Population Apoptotic (%): 25%
  Population Fragmented Nuclei (%): 5%
  Population Healthy Nuclei (%): 90%
  Population Hoechst High Intensity Objects (%): 2%
  Population Membrane Permeable-Phenotype (%): 10%
  Population Mitochondria Different-Phenotype (%): 18%
  Population Mitotic Cells (%): 75%
  Population Normal (%): 97%
  Population Pyknosed Nuclei (%): 4%
  Population Tubulin-Different-Phenotype (%): 10%
  Total Cell Count: 93
[1]; [13]
  Population Apoptotic (%): 44%
  Population Fragmented Nuclei (%): 11%
  Population Healthy Nuclei (%): 82%
  Population Hoechst High Intensity Objects (%): 3%
  Population Membrane Permeable-Phenotype (%): 3%
  Population Mitochondria Different-Phenotype (%): 12%
  Population Mitotic Cells (%): 55%
  Population Normal (%): 96%
  Population Pyknosed Nuclei (%): 6%
  Population Tubulin-Different-Phenotype (%): 12%
  Total Cell Count: 155
[1]; [14]
  Population Apoptotic (%): 75%
  Population Fragmented Nuclei (%): 7%
  Population Healthy Nuclei (%): 84%
  Population Hoechst High Intensity Objects (%): 4%
  Population Membrane Permeable-Phenotype (%): 17%
  Population Mitochondria Different-Phenotype (%): 14%
  Population Mitotic Cells (%): 25%
  Population Normal (%): 95%
  Population Pyknosed Nuclei (%): 7%
  Population Tubulin-Different-Phenotype (%): 37%
  Total Cell Count: 109
[2]; 0 h, replicate number 1, timepoint 0 hours
  Growth Rate: 0
[2]; 12 h, replicate number 1, timepoint 12 hours
  Growth Rate: 1
[2]; 18 h, replicate number 1, timepoint 18 hours
  Growth Rate: 1
[2]; 24 h, replicate number 1, timepoint 24 hours
  Growth Rate: 0

Reference: ChEMBL document CHEMBL4689842, “EUbOPEN Chemogenomics Library wave 1” (2021)
